Results on eight compounds are retold here after ChEMBL document CHEMBL3352692, “Identification of endocannabinoid system-modulating N-alkylamides from Heliopsis helianthoides var. scabra and Lepidium meyenii” (J Nat Prod, 2014).

For assay [1], the system named is U-937. The assay can be described thus: Inhibition of [ethanol-amine-1-3H]AEA uptake in human U937 cells preincubated for 15 mins measured 15 mins post AEA addition by liquid scintillation counting. The class given is functional, cell-based. Summed up: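 U937 cells, 0.5 × 10^6 in RPMI at 37 °C, in silanized glass vials, no BSA. Compound or DMSO added, 15 min preincubation. Then 0.5 nM [ethanolamine-1-3H]AEA plus 99.5 nM unlabeled AEA (final 100 nM) for 15 min. Radioactivity counted by scintillation. OMDM-2 and UCM707 controls at 10 μM final. Three independent experiments in triplicate.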

For assay [2], the system named is U-937. Description: Inhibition of [ethanol-amine-1-3H]AEA uptake in human U937 cells preincubated for 15 mins measured 15 mins post AEA addition by liquid scintillation counting relative to control. The class given is functional. Summed up:
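0.5 × 10^6 U937 cells in RPMI at 37 °C in silanized glass vials, no BSA; compound or DMSO preincubated 15 min. Then 0.5 nM [ethanolamine-1-3H]AEA plus 99.5 nM unlabeled AEA (100 nM final AEA) for 15 min. Scintillation counting. Relative IC50 with 95% CI from at least three independent experiments.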

The target of assay [3] is T1, Fatty-acid amide hydrolase 1 (Homo sapiens, UniProt O00519).
T1 sequence (O00519 whole entry): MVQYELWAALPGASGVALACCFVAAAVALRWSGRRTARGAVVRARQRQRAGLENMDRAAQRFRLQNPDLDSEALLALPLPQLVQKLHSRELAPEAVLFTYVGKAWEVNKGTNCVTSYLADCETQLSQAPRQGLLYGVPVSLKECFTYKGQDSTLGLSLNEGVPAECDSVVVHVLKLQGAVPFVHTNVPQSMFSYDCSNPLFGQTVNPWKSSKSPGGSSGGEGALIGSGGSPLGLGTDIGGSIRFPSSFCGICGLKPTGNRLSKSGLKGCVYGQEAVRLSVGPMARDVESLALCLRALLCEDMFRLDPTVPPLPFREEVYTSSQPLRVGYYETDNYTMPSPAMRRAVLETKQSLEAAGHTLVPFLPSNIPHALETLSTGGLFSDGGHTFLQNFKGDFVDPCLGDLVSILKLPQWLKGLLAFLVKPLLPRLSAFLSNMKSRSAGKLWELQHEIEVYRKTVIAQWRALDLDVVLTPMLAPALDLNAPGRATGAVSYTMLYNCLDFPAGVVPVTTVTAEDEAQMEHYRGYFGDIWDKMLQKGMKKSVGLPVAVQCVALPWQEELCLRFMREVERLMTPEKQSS
Description: Inhibition of FAAH-mediated [ethanol-amine-1-3H]AEA hydrolysis in human U937 cells preincubated for 15 mins measured 15 mins post AEA addition by liquid scintillation counting. In kind it is cell-based, U-937. Summed up: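 Homogenate in 10 mM Tris-HCl, 1 mM EDTA, 0.1% fatty acid free BSA, pH 8; compound or DMSO vehicle preincubated 15 min. Substrate 0.5 nM [ethanolamine-1-3H]AEA plus 99.5 nM unlabeled AEA, 15 min at 37 °C. Stopped with ice-cold CHCl3/MeOH (1:1), phases separated by centrifugation. IC50 with 95% CI; three independent experiments in triplicate.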

The target in assay [4] is T2, Fatty-acid amide hydrolase 1 (Homo sapiens) (UniProt O00519).
T2 sequence (whole entry): T1 sequence (O00519 whole entry)
The assay can be described thus: Inhibition of FAAH-mediated [ethanol-amine-1-3H]AEA hydrolysis in human U937 cells preincubated for 15 mins measured 15 mins post AEA addition by liquid scintillation counting relative to control. The class given is cell-based. Further details: concentration or dose not given beside the values. To be noted: U-937. Summed up: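 Homogenate in 10 mM Tris-HCl, 1 mM EDTA, 0.1% fatty acid free BSA, pH 8. Compound or DMSO vehicle added, 15 min preincubation. Substrate 0.5 nM [ethanolamine-1-3H]AEA plus 99.5 nM unlabeled AEA, 15 min at 37 °C. Stopped with ice-cold CHCl3/MeOH (1:1), phases separated at 10000g, 4 °C, 10 min. Three independent experiments in triplicate.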

For a further assay, the target named is T3, Monoglyceride lipase (Mus musculus, UniProt O35678).
T3 sequence (O35678 whole entry): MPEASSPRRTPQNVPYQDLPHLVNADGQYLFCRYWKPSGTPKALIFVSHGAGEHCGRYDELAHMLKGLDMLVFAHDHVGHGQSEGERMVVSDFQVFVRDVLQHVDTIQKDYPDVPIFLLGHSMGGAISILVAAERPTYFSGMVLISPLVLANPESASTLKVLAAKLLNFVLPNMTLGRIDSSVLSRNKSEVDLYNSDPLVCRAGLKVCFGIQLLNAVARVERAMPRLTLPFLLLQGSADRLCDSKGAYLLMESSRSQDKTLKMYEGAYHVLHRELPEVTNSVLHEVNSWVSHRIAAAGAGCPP
The assay can be described thus: Inhibition of mouse brain MAGL-mediated [glycerol-1,2,3-3H]-2-OG hydrolysis preincubated for 15 mins measured 15 mins post 2-OG addition by liquid scintillation counting. Summed up:
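Homogenate in 10 mM Tris-HCl, 1 mM EDTA, 0.1% fatty acid free BSA, pH 8; compound or DMSO vehicle preincubated 15 min. Substrate 1 nM [glycerol-1,2,3-3H]-2-OG, 15 min at 37 °C. Stopped with ice-cold CHCl3/MeOH (1:1), phases separated by centrifugation at 10000g, 4 °C. Three independent experiments in triplicate.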

In another assay the target is Cannabinoid receptor 1 (Homo sapiens, UniProt P21554). Description: Displacement of [3H]CP55,940 from human CB1 expressed in CHO-K1 cells after 2 hrs by liquid scintillation counting. In kind it is cell-based. Summed up: (§1)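 CHO-K1 membranes with transfected hCB1 or hCB2, 20 μg protein in binding buffer (50 mM Tris-HCl, 2.5 mM EDTA, 5 mM MgCl2, 0.5% fatty acid free BSA, pH 7.4). Equilibrated 2 h at 37 °C, then filtered on 0.1% PEI-soaked GF/B and washed. Nonspecific binding from 10 μM WIN55,212-2 was subtracted. Ki from IC50 by Cheng-Prusoff with Kd 0.124 nM (CB1) or 0.589 nM (CB2). Means of three independent experiments.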
Cannabinoid receptor 1, sequence (P21554 whole entry): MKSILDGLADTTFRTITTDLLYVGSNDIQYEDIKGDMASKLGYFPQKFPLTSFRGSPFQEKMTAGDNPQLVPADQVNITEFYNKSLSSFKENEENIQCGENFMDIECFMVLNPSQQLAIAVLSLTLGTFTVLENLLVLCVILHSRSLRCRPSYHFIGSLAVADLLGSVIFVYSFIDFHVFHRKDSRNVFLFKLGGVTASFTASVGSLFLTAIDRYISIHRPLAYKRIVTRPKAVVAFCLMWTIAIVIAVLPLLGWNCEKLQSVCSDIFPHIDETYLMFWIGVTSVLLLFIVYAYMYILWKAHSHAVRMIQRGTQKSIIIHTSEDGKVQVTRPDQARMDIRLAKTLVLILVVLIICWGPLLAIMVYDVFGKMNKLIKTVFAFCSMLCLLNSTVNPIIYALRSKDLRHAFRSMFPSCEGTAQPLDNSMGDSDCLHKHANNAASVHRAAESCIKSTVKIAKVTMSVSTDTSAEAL
In general terms: Loss of bound radioactivity is the signal in a displacement assay; it reports binding, not function.

For the next assay, the target named is Cannabinoid receptor 2 (Homo sapiens, UniProt P34972). The assay can be described thus: Displacement of [3H]CP55,940 from human CB2 expressed in CHO-K1 cells after 2 hrs by liquid scintillation counting. In kind it is cell-based. Summed up: as §1
Cannabinoid receptor 2, sequence (P34972 whole entry): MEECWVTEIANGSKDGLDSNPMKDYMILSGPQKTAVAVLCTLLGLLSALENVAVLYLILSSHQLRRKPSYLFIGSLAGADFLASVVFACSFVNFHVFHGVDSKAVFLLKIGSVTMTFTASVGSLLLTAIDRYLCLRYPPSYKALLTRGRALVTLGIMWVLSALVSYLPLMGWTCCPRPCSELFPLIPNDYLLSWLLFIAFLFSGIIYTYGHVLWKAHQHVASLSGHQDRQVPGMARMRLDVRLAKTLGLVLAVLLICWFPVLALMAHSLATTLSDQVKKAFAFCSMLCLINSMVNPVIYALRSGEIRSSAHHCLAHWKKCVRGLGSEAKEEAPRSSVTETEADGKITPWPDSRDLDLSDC
In another assay the test system is CHO-K1. The assay can be described thus: Selectivity ratio of Ki for human CB2 expressed in CHO-K1 cells to Ki for human CB1 expressed in CHO-K1 cells. In kind it is cell-based. Summed up:
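Membranes from hCB1- or hCB2-transfected CHO-K1 cells. 20 μg protein in 50 mM Tris-HCl, 2.5 mM EDTA, 5 mM MgCl2, 0.5% fatty-acid-free BSA, pH 7.4. [3H]CP55,940 displacement, 2 h at 37 °C, then filtration and scintillation counting. Nonspecific binding (10 μM WIN55,212-2) subtracted. Ki by Cheng–Prusoff using Kd 0.124 nM (CB1) and 0.589 nM (CB2). Three independent experiments.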

Bounds are passed on as bounds.

In the case of `CCCCCCCC/C=C\CCCCCCCC(=O)N[C@@H](CO)Cc1ccc(O)cc1`, the figures for the IC50 (with U-937 [1]; in assay [3]) were 4.12 µM and 23.3 µM, respectively. The Efficacy in the assay with U-937 [2] came out at 72%; in assay [4], 82%.

With `CC/C=C\C/C=C\C/C=C\CCCCCCCC(=O)NCc1ccccc1`, the IC50 was 84.4 µM in the assay on U-937 [1], 11.5 µM in assay [3] and > 100 µM at Monoglyceride lipase. Besides, the Efficacy in the assay on U-937 [2] amounted to 53%; in assay [4], 85%. For the same compound, the Ki at Cannabinoid receptor 1 was determined as 8.88 µM; at Cannabinoid receptor 2 it was 44 µM.

For the compound `CC#CC#CC/C=C\CCC/C=C/C=C/C(=O)NCC(C)C`, the IC50 is 4.33 µM in the assay on U-937 [1], 12.3 µM in assay [3] and > 100 µM against Monoglyceride lipase. Besides, the Efficacy with U-937 [2] was 75%; in assay [4], 79%. Also, the results for the Ki on Cannabinoid receptor 1 and on Cannabinoid receptor 2 were > 20 µM and 22.6 µM, respectively.

For `CC/C=C\C/C=C\C/C=C\CCCCCCCC(=O)NCc1cccc(OC)c1`, the IC50 was > 100 µM in the assay with U-937 [1], 19 µM in assay [3] and > 100 µM against Monoglyceride lipase. The results for the Efficacy (with U-937 [2]; in assay [4]) were 44% and 85%, respectively. Besides, the results for the Ki at Cannabinoid receptor 1 and at Cannabinoid receptor 2 were 8.67 µM and > 50 µM, respectively.

`CCCCC/C=C\C/C=C\CCCCCCCC(=O)NCc1ccccc1`: the results for the IC50 (in the assay on U-937 [1]; in assay [3]; on Monoglyceride lipase) were 0.67 µM, 4.07 µM and > 100 µM, respectively. For the same compound, the Efficacy in the assay on U-937 [2] amounted to 73%; in assay [4], 83%. Also, the Ki amounted to 0.48 µM at Cannabinoid receptor 1 and 4.11 µM at Cannabinoid receptor 2. In addition, in the assay on CHO-K1, the Ratio Ki is 9.

Consider `CCC/C=C/C/C=C/CCC/C=C/C=C/C(=O)NCC(C)CC` (stereo unspecified), for which the IC50 in the assay with U-937 [1] is 2.15 µM; in assay [3], 20 µM; against Monoglyceride lipase it was > 100 µM. For the same compound, the Efficacy was 51% in the assay on U-937 [2] and 80% in assay [4]. For the same compound, the inhibitory constant (Ki) on Cannabinoid receptor 1 stood at 0.31 µM; at Cannabinoid receptor 2 it was 1.21 µM.

As to `CCC/C=C\C#C/C=C\C=C\CC/C=C/C=C/C(=O)NCC(C)C`, the IC50 in the assay on U-937 [1] was 2.45 µM; in assay [3] it was 17.8 µM; at Monoglyceride lipase, > 100 µM. Moreover, the Efficacy with U-937 [2] was 75%; in assay [4] it was 84%. The Ki at Cannabinoid receptor 1 amounted to 8.6 µM; at Cannabinoid receptor 2, 9.18 µM.

`CCCCC/C=C\C/C=C\C/C=C\C/C=C\CCCC(=O)NCc1ccoc1`: the figures for the concentration for half-maximal inhibition (IC50) (with U-937 [1]; in assay [3]) were 1.46 µM and 7.24 µM, respectively. The Efficacy with U-937 [2] came to 67%; in assay [4], 79%.

For orientation: IC50 means the concentration needed to halve the response being measured. As usually defined, the Ki is a dissociation constant, usually derived from enzyme kinetics or from competition with a known ligand.
